From ChEMBL document CHEMBL1139139, “Discovery of novel 2,3-diarylfuro[2,3-b]pyridin-4-amines as potent and selective inhibitors of Lck: synthesis, SAR, and pharmacokinetic properties” (Bioorg Med Chem Lett, 2007)

What was measured:
[1] = target: Tyrosine-protein kinase Lck (Homo sapiens, UniProt P06239); experiment: Inhibition of Lck by HTRF assay
[2] = target: Vascular endothelial growth factor receptor 2 (Homo sapiens, UniProt P35968); experiment: Inhibition of KDR
Activated CDC42 kinase 1 = Activated CDC42 kinase 1 (Homo sapiens, UniProt Q07912); experiment: Inhibition of Ack1
[3] = target: T1, Tyrosine-protein kinase JAK3 (Homo sapiens, UniProt P52333); experiment: Inhibition of JAK3
T1 sequence (P52333 whole entry): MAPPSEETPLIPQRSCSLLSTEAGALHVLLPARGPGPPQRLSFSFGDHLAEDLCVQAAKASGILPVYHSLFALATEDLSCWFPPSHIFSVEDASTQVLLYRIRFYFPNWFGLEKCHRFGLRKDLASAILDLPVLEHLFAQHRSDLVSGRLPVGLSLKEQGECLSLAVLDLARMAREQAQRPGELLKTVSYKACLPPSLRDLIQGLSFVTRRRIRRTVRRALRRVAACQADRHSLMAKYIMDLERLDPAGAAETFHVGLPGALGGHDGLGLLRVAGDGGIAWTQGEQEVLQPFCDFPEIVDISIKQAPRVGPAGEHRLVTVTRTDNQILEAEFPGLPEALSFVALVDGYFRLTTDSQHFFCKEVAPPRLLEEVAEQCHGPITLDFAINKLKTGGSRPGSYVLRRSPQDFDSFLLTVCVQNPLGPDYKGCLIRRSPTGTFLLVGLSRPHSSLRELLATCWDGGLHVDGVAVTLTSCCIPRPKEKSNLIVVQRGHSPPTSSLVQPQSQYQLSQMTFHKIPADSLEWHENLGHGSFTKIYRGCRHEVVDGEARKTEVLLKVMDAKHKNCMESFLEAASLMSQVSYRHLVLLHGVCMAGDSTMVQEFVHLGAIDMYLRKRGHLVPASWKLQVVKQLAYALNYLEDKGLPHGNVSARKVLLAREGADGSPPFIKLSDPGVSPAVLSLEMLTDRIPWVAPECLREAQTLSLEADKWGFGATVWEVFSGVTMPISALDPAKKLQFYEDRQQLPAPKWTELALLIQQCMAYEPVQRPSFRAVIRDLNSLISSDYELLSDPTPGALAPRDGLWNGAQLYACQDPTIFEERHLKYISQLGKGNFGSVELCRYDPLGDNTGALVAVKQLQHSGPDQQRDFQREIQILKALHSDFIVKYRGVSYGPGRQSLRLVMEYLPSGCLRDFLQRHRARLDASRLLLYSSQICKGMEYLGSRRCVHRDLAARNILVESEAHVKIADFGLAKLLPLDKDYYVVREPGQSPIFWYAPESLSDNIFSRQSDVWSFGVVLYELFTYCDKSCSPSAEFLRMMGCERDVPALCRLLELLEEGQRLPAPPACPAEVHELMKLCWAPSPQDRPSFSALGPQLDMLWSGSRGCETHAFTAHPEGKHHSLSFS

T-cell [4] = experiment: Inhibition of anti-CD3/CD28-induced IL2 secretion in human T cells; assay type: functional, cell-based
Summary of the method: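 Human T cells stimulated with anti-CD3/CD28, with IL-2 secretion as read-out. IC50 determined.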

T-cell [5] = experiment: Inhibition of T cell activation in human mixed lymphocyte reaction; assay type: functional, cell-based
Rattus norvegicus = experiment: (§1) Half life in Sprague-Dawley rat at 1 mg/kg, iv; assay type: ADME, organism-based; design: dose 1 mg/kg, route intravenous; details: in vivo
[6] = Clearance in Sprague-Dawley rat at 1 mg/kg, iv; assay type: ADME, organism-based; design: dose 1 mg/kg, route intravenous; details: in vivo
[7] = Volume of distribution at steady state Sprague-Dawley rat at 1 mg/kg, iv; assay type: ADME, organism-based; design: dose 1 mg/kg, route intravenous; details: in vivo, read-out: Vdss
[8] = as §1; assay type: ADME, organism-based; design: dose 1 mg/kg, route intravenous; details: Sprague-Dawley, in vivo

Vascular endothelial growth factor receptor 2, sequence (P35968 whole entry): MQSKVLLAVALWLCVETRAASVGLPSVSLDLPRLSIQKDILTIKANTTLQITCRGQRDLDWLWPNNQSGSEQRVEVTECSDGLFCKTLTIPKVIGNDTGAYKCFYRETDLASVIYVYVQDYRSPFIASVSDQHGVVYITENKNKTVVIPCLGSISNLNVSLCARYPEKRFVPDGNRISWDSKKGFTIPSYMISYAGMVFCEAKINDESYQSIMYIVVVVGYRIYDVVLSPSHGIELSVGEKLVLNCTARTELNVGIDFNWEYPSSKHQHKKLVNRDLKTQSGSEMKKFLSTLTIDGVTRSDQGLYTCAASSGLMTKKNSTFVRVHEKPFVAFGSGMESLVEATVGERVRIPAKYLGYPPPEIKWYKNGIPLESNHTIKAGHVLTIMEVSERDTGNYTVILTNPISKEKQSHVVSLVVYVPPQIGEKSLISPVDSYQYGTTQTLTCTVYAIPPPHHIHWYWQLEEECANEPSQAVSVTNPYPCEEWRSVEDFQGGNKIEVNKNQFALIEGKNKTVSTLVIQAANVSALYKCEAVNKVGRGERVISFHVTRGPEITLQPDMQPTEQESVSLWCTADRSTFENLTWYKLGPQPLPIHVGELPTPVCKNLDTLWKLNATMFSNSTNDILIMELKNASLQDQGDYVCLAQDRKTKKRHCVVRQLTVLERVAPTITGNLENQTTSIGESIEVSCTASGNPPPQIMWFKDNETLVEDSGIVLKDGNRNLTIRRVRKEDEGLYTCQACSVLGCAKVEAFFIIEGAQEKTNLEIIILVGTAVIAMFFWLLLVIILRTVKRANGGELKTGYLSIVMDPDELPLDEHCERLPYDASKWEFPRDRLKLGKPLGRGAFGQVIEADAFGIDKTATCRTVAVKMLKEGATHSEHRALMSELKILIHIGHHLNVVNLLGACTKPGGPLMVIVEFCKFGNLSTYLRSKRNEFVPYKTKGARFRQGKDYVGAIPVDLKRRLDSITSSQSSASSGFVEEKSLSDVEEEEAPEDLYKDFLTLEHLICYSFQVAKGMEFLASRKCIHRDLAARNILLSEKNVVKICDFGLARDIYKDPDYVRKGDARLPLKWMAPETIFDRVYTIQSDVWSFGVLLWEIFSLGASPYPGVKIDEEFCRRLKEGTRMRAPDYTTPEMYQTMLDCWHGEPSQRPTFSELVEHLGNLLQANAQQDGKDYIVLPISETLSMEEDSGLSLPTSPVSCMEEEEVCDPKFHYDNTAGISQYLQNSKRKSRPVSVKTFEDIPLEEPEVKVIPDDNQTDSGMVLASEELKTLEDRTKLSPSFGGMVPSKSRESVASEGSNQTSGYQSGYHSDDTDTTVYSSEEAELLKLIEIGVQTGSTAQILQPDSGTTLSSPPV
Activated CDC42 kinase 1, sequence (Q07912 whole entry): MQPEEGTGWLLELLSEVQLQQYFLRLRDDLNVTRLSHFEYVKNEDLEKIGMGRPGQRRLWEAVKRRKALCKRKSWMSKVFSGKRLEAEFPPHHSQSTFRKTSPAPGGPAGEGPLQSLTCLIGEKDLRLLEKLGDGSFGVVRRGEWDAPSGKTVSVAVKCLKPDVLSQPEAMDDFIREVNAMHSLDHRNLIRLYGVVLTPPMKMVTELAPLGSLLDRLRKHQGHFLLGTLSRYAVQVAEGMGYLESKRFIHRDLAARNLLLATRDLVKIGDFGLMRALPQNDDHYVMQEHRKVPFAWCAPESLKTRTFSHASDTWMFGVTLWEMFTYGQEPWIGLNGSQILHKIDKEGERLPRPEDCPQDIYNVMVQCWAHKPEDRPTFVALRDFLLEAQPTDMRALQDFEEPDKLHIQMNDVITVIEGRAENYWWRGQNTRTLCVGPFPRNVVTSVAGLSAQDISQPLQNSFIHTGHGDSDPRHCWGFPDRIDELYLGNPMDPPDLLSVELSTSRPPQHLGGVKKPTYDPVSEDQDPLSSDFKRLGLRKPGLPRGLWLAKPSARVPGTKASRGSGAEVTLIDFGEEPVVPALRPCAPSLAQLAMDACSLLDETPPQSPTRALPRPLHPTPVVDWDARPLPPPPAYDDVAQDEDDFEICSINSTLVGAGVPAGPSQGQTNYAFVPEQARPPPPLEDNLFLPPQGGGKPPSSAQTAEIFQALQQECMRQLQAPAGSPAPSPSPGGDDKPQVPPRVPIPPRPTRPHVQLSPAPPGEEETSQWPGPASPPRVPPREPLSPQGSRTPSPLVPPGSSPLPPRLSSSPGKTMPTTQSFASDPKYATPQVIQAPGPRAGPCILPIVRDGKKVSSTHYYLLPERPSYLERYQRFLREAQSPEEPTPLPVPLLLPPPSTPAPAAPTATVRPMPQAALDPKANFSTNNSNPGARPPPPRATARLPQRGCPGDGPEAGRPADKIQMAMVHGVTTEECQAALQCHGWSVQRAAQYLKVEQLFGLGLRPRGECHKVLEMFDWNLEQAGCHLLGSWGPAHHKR
Tyrosine-protein kinase Lck, sequence (P06239 whole entry): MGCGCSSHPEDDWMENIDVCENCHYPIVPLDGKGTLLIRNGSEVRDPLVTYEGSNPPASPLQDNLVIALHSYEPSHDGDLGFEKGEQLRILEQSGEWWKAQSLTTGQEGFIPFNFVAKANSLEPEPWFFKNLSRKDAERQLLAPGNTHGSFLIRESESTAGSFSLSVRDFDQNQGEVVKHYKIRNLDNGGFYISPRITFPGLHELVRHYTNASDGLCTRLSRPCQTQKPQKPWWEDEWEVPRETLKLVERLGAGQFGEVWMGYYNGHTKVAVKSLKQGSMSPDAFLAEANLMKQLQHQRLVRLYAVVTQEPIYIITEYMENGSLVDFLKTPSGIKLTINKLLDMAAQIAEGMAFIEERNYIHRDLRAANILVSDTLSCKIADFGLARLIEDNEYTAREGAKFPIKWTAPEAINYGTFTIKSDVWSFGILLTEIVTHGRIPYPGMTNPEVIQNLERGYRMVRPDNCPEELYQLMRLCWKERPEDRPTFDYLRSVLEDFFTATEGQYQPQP

Row | IC50 [1] [nM] | IC50 [2] [nM] | IC50 (Activated CDC42 kinase 1) [nM] | IC50 [3] [nM] | IC50 (T-cell [4]) [nM] | IC50 (T-cell [5]) [nM] | t1/2 (Rattus norvegicus) [h] | clearance [6] [mL/min/kg] | Vd [7] [L/kg] | half-life [8] [h] | SMILES
1 | 2100 | 4200 | 110 | 26 | 5200 | 4000 | – | – | – | – | c1ccc(-c2oc3nccc(NC[C@@H]4CCCO4)c3c2-c2ccccc2)cc1
2 | – | 57 | 150 | 32 | 130 | 14 | – | 128 | 4.7 | 5.3 | c1ccc(-c2c(-c3ccc(OCCN4CCOCC4)cc3)oc3nccc(NCCN4CCNCC4)c23)cc1
3 | – | 210 | 170 | 110 | 650 | 170 | – | – | – | – | c1ccc(-c2c(-c3ccc(OCCN4CCCC4)cc3)oc3nccc(NCCN4CCNCC4)c23)cc1
4 | – | 2600 | – | – | 710 | – | – | – | – | – | c1ccc(-c2oc3ncnc(NCCN4CCNCC4)c3c2-c2ccccc2)cc1
5 | – | 360 | 420 | 140 | 1200 | 620 | – | 20 | 2.3 | 1.5 | c1ccc(-c2oc3nccc(NCCN4CCNCC4)c3c2-c2ccccc2)cc1
6 | 1600 | 4700 | 180 | 80 | – | – | – | – | – | – | c1ccc(-c2c(-c3ccc(OCCN4CCCCC4)cc3)oc3nccc(NCCc4ccncc4)c23)cc1
7 | – | 370 | 20 | 37 | – | – | – | – | – | – | c1ccc(-c2c(-c3ccc(OCCN4CCCCC4)cc3)oc3nccc(NCCc4cccnc4)c23)cc1

More lines, now with the values behind:

Row | SMILES | IC50 [1] [nM] | IC50 [2] [nM] | IC50 (Activated CDC42 kinase 1) [nM] | IC50 [3] [nM] | IC50 (T-cell [4]) [nM] | IC50 (T-cell [5]) [nM] | t1/2 (Rattus norvegicus) [h] | clearance [6] [mL/min/kg] | Vd [7] [L/kg] | half-life [8] [h]
8 | CC(C)N(CCOc1ccc(-c2oc3nccc(NCCN4CCNCC4)c3c2-c2ccccc2)cc1)C(C)C | 19 | 67 | 180 | 44 | 250 | 18 | 3.1 | – | – | –
9 | c1ccc(-c2c(-c3ccc(OCCN4CCCCC4)cc3)oc3nccc(NCCCn4ccnc4)c23)cc1 | – | 1700 | 930 | 1400 | – | – | – | – | – | –
10 | c1ccc(-c2c(-c3ccc(OCCn4ccnc4)cc3)oc3nccc(NCCN4CCNCC4)c23)cc1 | – | 160 | 84 | 25 | 470 | 57 | – | 192 | 7.2 | 0.8
11 | c1ccc(-c2c(-c3ccc(OCCN4CCCCC4)cc3)oc3nccc(NCCN4CCNCC4)c23)cc1 | 29 | 100 | 120 | 71 | 510 | 61 | – | 188 | 60 | 4.7
